Laboratory results reported in ChEMBL document CHEMBL1212834, “Pyrido[2,3-b]pyrazines, discovery of TRPV1 antagonists with reduced potential for the formation of reactive metabolites” (Bioorg Med Chem Lett, 2010).
pIC50: −log10 of the molar value.

Legend:
[1] = target: Transient receptor potential cation channel subfamily V member 1 (Homo sapiens, UniProt Q8NER1); test: Antagonist activity at human TRPV1 assessed as inhibition of capsaicin-induced receptor activation by FLIPR assay; format: functional
Chain of Transient receptor potential cation channel subfamily V member 1 (Q8NER1 whole entry): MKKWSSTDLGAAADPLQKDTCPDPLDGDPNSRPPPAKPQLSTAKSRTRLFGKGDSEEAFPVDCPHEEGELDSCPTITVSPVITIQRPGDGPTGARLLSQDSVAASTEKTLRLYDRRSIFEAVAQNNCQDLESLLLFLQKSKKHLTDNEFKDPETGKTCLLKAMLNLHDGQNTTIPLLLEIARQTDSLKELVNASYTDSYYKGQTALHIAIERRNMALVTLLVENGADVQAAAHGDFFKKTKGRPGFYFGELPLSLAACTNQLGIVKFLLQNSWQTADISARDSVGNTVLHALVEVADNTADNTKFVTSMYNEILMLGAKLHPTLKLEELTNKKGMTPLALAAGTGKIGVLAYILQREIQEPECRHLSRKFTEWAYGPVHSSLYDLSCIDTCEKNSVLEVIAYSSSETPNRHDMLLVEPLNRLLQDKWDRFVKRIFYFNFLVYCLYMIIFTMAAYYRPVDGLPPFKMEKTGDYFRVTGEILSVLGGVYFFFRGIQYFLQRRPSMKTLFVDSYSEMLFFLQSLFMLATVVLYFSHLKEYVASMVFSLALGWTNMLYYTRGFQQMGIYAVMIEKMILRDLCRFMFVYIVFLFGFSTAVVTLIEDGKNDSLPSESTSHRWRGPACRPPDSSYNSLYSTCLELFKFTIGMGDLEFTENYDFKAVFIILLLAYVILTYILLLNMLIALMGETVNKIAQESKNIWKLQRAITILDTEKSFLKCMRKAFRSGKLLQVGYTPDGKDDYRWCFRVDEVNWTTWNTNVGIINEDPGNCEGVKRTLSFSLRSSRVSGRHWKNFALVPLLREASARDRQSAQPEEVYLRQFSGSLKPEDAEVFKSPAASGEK
How it was run: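 Human TRPV1 activated by capsaicin; inhibition read by FLIPR. IC50 is the mean of ≥3 experiments.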

[2] = AUC (0 to 24 hrs) in rhesus monkey at 1 mg/kg, po; format: ADME, organism-based, Macaca mulatta; parameters: time < 24 hr, dose 1 mg/kg, route oral; details: plasma
How it was run: (§1)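 Oral PK at the dose in the line, given as a suspension in 0.5% methocel. […] Reported as mean ± error.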

[3] = Plasma concentration in rat complete Freund's adjuvant-induced inflammation model at 3 mg/kg, po QD for 3 consecutive days measured at 2 hrs post dose on day 1; format: ADME, organism-based; parameters: dose 3 mg/kg, route oral
How it was run: (§2)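 CFA (200 µL) injected intraplantar into left hind paw; next day rats dosed orally once daily for three consecutive days (1, 3 or 10 mg/kg, suspension in 0.5% methocel). Separate cohort: plasma sampled each day 2 h after dosing.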

[4] = Metabolic stability in rat liver microsomes assessed as compound remaining after 10 min; format: ADME, Microsome; details: read-out: Stability
[5] = Volume of distribution in rat at 1 mg/kg, iv; format: ADME, organism-based; parameters: dose 1 mg/kg, route intravenous; details: in vivo
How it was run: (§3)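 Intravenous dose of 1 mg/kg given as a solution in 3:1 PEG300:water to rat, dog or rhesus monkey. Plasma PK parameters (T1/2, clearance, Vd) derived.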

[6] = Cmax in rat at 10 mg/kg, po; format: ADME, organism-based; parameters: dose 10 mg/kg, route oral; details: in vivo; how it was run: as §1
[7] = AUC (0 to 24 hrs) in rat at 10 mg/kg, po; format: ADME, organism-based; parameters: time < 24 hr, dose 10 mg/kg, route oral; details: plasma; how it was run: as §1
[8] = Cmax in rat at 100 mg/kg, po; format: ADME, organism-based; parameters: dose 100 mg/kg, route oral; details: in vivo; how it was run: as §1
[9] = Half life in dog at 1 mg/kg, iv; format: ADME, organism-based, Canis lupus familiaris; parameters: dose 1 mg/kg, route intravenous; details: in vivo
How it was run: (§4)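 IV PK at 1 mg/kg, given as a solution in 3:1 PEG300:water. Plasma half-life, clearance and volume of distribution derived.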

[10] = Volume of distribution in dog at 1 mg/kg, iv; format: ADME, organism-based, Canis lupus familiaris; parameters: dose 1 mg/kg, route intravenous; details: in vivo; how it was run: as §3
[11] = AUC (0 to 24 hrs) in dog at 1 mg/kg, po; format: ADME, organism-based, Canis lupus familiaris; parameters: time < 24 hr, dose 1 mg/kg, route oral; details: plasma; how it was run: as §1
[12] = Cmax in dog at 10 mg/kg, po; format: ADME, organism-based, Canis lupus familiaris; parameters: dose 10 mg/kg, route oral; details: in vivo; how it was run: as §1
[13] = Half life in rhesus monkey at 1 mg/kg, iv; format: ADME, organism-based, Macaca mulatta; parameters: dose 1 mg/kg, route intravenous; details: in vivo; how it was run: as §4
[14] = Clearance in rhesus monkey at 1 mg/kg, iv; format: ADME, organism-based, Macaca mulatta; parameters: dose 1 mg/kg, route intravenous; details: in vivo; how it was run: as §4
[15] = Volume of distribution in rhesus monkey at 1 mg/kg, iv; format: ADME, organism-based, Macaca mulatta; parameters: dose 1 mg/kg, route intravenous; details: in vivo; how it was run: as §3
[16] = Oral bioavailability in rhesus monkey at 1 mg/kg; format: ADME, organism-based, Macaca mulatta; details: in vivo
How it was run: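 Oral bioavailability from a 1 mg/kg po dose (suspension in 0.5% methocel), compared against a 1 mg/kg iv dose (solution in 3:1 PEG300:water).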

[17] = Cmax in rat brain of complete Freund's adjuvant-induced inflammation model at 10 mg/kg, po; format: ADME, organism-based; parameters: dose 10 mg/kg, route oral
[18] = AUC (0 to 24 hrs) in rat brain at 10 mg/kg, po; format: ADME, organism-based; parameters: time < 24 hr, dose 10 mg/kg, route oral
[19] = Cmax in rat brain at 10 mg/kg, po; format: ADME, organism-based; parameters: dose 10 mg/kg, route oral
Rattus norvegicus [20] = test: Antiinflammatory activity in rat assessed as inhibition of complete Freund's adjuvant-induced hind paw edema at 10 mg/kg, po administered 1 day after complete Freund's adjuvant challenge QD for 3 consecutive days measured at 2 hrs post dose on day 1; format: functional
How it was run: (§5)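 CFA 200 µL injected intraplantar into the left hind paw. From the next day, 1, 3 or 10 mg/kg po once daily for 3 days as a suspension in 0.5% methocel.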

[21] = Plasma concentration in rat complete Freund's adjuvant-induced inflammation model at 1 mg/kg, po QD for 3 consecutive days measured at 2 hrs post dose on day 2; format: ADME, organism-based; parameters: dose 1 mg/kg, route oral; how it was run: as §2
[22] = Plasma concentration in rat complete Freund's adjuvant-induced inflammation model at 10 mg/kg, po at 2 hrs on second day; format: ADME, organism-based; parameters: dose 10 mg/kg, route oral; how it was run: as §2
[23] = Plasma concentration in rat complete Freund's adjuvant-induced inflammation model at 1 mg/kg, po at 2 hrs on third day; format: ADME, organism-based; parameters: dose 1 mg/kg, route oral; how it was run: as §2
[24] = Plasma concentration in rat complete Freund's adjuvant-induced inflammation model at 10 mg/kg, po at 2 hrs on third day; format: ADME, organism-based; parameters: dose 10 mg/kg, route oral; how it was run: as §2
[25] = Apparent permeability across MDCK cell membrane; format: ADME, cell-based, Canis lupus familiaris; details: dog
How it was run: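 Permeability across MDCK cell monolayers, reported as Papp. Efflux ratio calculated as (B→A)/(A→B).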

Rattus norvegicus [26] = test: Antiinflammatory activity in po dosed rat assessed as inhibition of complete Freund's adjuvant-induced hind paw edema administered 1 day after complete Freund's adjuvant challenge QD for 3 consecutive days measured at 2 hrs post dose on day 1; format: functional, organism-based; how it was run: as §5
Rattus norvegicus [27] = test: Antiinflammatory activity in rat assessed as inhibition of complete Freund's adjuvant-induced hind paw edema at 3 mg/kg, po administered 1 day after complete Freund's adjuvant challenge QD for 3 consecutive days measured at 24 hrs post dose on day 3; format: functional; how it was run: as §5
Rattus norvegicus [28] = test: Antiinflammatory activity in rat assessed as inhibition of complete Freund's adjuvant-induced hind paw edema at 10 mg/kg, po administered 1 day after complete Freund's adjuvant challenge QD for 3 consecutive days measured at 24 hrs post dose on day 3; format: functional; how it was run: as §5
Canis familiaris [29] = species: Canis familiaris; test: Cardiotoxicity in dog assessed as effect on heart rate at plasma concentration of up to 24 uM; format: toxicity, organism-based, Canis lupus familiaris
Canis familiaris [30] = species: Canis familiaris; test: Cardiotoxicity in dog assessed as effect on ECG intervals at plasma concentration of up to 24 uM; format: toxicity, organism-based, Canis lupus familiaris
Liver microsomes = test: Metabolic stability in human liver microsomes assessed per mg of protein after 1 hr
Rattus norvegicus [31] = test: Antihyperalgesic activity in rat assessed as inhibition of complete Freund's adjuvant-induced mechanical hyperalgesia measured as differential weight bearing at 1 mg/kg, po administered 1 day after complete Freund's adjuvant challenge QD for 3 consecutive days measured at 2 hrs post dose on day 1

pIC50 [1]: 9.10
AUC(0-t) at 24 h [2]: 4.9 µM·h
concentration at 2 h [3]: 1200 nM
remaining at 10 min [4]: 100%
Vd [5]: 4.3 L/kg
Cmax [6]: 2100 nM
AUC(0-t) at 24 h [7]: 29.9 µM·h
Cmax [8]: 15000 nM
half-life [9]: 1.5 h
Vd [10]: 1.3 L/kg
AUC(0-t) at 24 h [11]: 2.7 µM·h
Cmax [12]: 5200 nM
half-life [13]: 4.4 h
clearance [14]: 2.8 mL/min/kg
Vd [15]: 1 L/kg
bioavailability [16]: 38%
Cmax [17]: 300 nM
AUC(0-t) at 24 h [18]: 3.4 µM·h
Cmax [19]: 300 nM
concentration at 2 h [21]: 360 nM
concentration at 2 h [22]: 3120 nM
concentration at 2 h [23]: 350 nM
concentration at 2 h [24]: 4240 nM
Papp [25]: 34 ×10⁻⁶ cm/s
Stability (Liver microsomes): 8 pmol
Compound: NC(=O)c1cnc(-c2cnc3c(Nc4ccc(C(F)(F)F)cn4)ccnc3n2)c(C(F)(F)F)c1
inhibition in vivo at 10 mg/kg (Rattus norvegicus [20]): 85%
Activity (Rattus norvegicus [26]): Dose-dependent effect
inhibition in vivo at 3 mg/kg (Rattus norvegicus [27]): 64%
inhibition in vivo at 10 mg/kg (Rattus norvegicus [28]): 70%
Activity (Canis familiaris [29]): Non-toxic
Activity (Canis familiaris [30]): Non-toxic
inhibition in vivo at 1 mg/kg (Rattus norvegicus [31]): 39%
